The structures appear in SMILES notation.

The results in this text go back to ChEMBL document CHEMBL5046217, “Discovery of New Imidazo[2,1-b]thiazole Derivatives as Potent Pan-RAF Inhibitors with Promising In Vitro and In Vivo Anti-melanoma Activity” (J Med Chem, 2021).

Series [1] concerns NSCLC. Kind of series: Antiproliferative activity against human NSCLC cell line assessed as cell growth inhibition measured after 48 hrs by SRB assay.
For the next series, the system named is LOX IMVI. Kind of series: Antiproliferative activity against human LOX IMVI cells assessed as total growth inhibition measured after 48 hrs by SRB assay.
Series [2] concerns the target Mitogen-activated protein kinase kinase kinase 20 (Homo sapiens, UniProt Q9NYL2). Kind of series: Inhibition of ZAK (unknown origin) incubated for 1 hr by qPCR analysis. The gist of the method: (§1)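 Competition binding assay. Kinases were either T7-phage-tagged (grown in an E. coli BL21-derived host) or expressed in HEK-293 cells and DNA-tagged. […] Bound kinase was eluted with non-biotinylated ligand and quantified by qPCR.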

Series [3] has as its system SK-MEL-28. Put plainly: Antiproliferative activity against human SK-MEL-28 cells assessed as total growth inhibition measured after 48 hrs by SRB assay. Conditions: SK-MEL-28, 48 h.
Series [4] concerns Panel melanoma (Carcinoma cell lines). Put plainly: Antiproliferative activity against human Panel melanoma (Carcinoma cell lines) assessed as cell growth inhibition measured after 48 hrs by SRB assay.
The next series has as its system UACC-62. Put plainly: Antiproliferative activity against human UACC-62 cells assessed as cell growth inhibition measured after 48 hrs by SRB assay. Particulars: UACC-62, 48 h.
The test system of series [5] is Panel leukemia (Carcinoma cell lines). Put plainly: Antiproliferative activity against human Panel leukemia (Carcinoma cell lines) assessed as cell growth inhibition measured after 48 hrs by SRB assay.
The subject of series [6] is Panel ovarian (Carcinoma cell lines). Kind of series: Antiproliferative activity against human Panel ovarian (Carcinoma cell lines) assessed as cell growth inhibition measured after 48 hrs by SRB assay.
Series [7] relates to SK-MEL-28. Put plainly: Antiproliferative activity against human SK-MEL-28 cells assessed as cell growth inhibition measured after 48 hrs by SRB assay. Particulars: SK-MEL-28, 48 h.
Series [8] deals with Panel ovarian (Carcinoma cell lines). Put plainly: cells. Conditions: Homo sapiens, 48 h, read-out: INH.
In series [9] the target is RAF proto-oncogene serine/threonine-protein kinase (Homo sapiens, UniProt P04049). Put plainly: Inhibition of human wild type CRAF using myelin basic protein as substrate in presence of [gamma-33P]ATP incubated for 40 mins by scintillation counting method.
Series [10] has as its target Serine/threonine-protein kinase B-raf (Homo sapiens, UniProt P15056). Put plainly: Inhibition of human wild type BRAF using myelin basic protein as substrate in presence of [gamma-33P]ATP incubated for 40 mins by scintillation counting method. Summed up:
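Radiometric kinase assay run at Reaction Biology. Kinase (5−10 mU) in 25 mM Tris pH 7.5, 0.02 mM EGTA, 10 mM magnesium acetate with 0.66 mg/mL myelin basic protein and [γ-33P]ATP at 1 μM ATP. Reaction started with Mg-ATP and run 40 min at room temperature, then stopped with 3% phosphoric acid. Spotted on P30 filtermat, washed, scintillation counted.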

A further series has as its system MDA-MB-435. Put plainly: Antiproliferative activity against human MDA-MB-435 cells assessed as total growth inhibition measured after 48 hrs by SRB assay. Particulars: MDA-MB-435, 48 h.
Series [11] concerns NSCLC. Kind of series: cells. Particulars: Homo sapiens, 48 h, read-out: INH.
The next series is described as follows: in vitro. Conditions: human, BJ cells and Malme-3M cells.
Another series has as its system UACC-257. Kind of series: Antiproliferative activity against human UACC-257 cells assessed as cell growth inhibition measured after 48 hrs by SRB assay. Conditions: UACC-257, 48 h.
For series [12], the system named is Panel renal (Carcinoma cell lines). Kind of series: Antiproliferative activity against human Panel renal (Carcinoma cell lines) assessed as cell growth inhibition measured after 48 hrs by SRB assay.
Series [13] deals with M14. Kind of series: Antiproliferative activity against human M14 cells assessed as total growth inhibition measured after 48 hrs by SRB assay. Conditions: M14, 48 h.
Series [14] concerns M14. Kind of series: Antiproliferative activity against human M14 cells assessed as cell growth inhibition measured after 48 hrs by SRB assay. Particulars: M14, 48 h.
Series [15] has as its target Mitogen-activated protein kinase 11 (Homo sapiens, UniProt Q15759). Kind of series: Inhibition of MAPK11 (unknown origin) incubated for 1 hr by qPCR analysis. The gist of the method: as §1
In a further series the test system is SK-MEL-5. Kind of series: Antiproliferative activity against human SK-MEL-5 cells assessed as total growth inhibition measured after 48 hrs by SRB assay. Conditions: SK-MEL-5, 48 h.
A short description of series [16]: Cytotoxicity against human BJ cells assessed as cell growth inhibition incubated for 48 hrs by MTT assay. In kind it is toxicity, cell-based. The gist of the method:
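BJ1 normal skin fibroblasts were seeded at 10 × 10³ cells/well with compound in triplicate wells and grown in DMEM-F12 at 37 °C, 5% CO₂, across an eight-point dilution series. Growth inhibition was calculated as (1 − T/C) × 100, and IC50 was taken from the dose–response curve.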

Chain of Serine/threonine-protein kinase B-raf (P15056 whole entry): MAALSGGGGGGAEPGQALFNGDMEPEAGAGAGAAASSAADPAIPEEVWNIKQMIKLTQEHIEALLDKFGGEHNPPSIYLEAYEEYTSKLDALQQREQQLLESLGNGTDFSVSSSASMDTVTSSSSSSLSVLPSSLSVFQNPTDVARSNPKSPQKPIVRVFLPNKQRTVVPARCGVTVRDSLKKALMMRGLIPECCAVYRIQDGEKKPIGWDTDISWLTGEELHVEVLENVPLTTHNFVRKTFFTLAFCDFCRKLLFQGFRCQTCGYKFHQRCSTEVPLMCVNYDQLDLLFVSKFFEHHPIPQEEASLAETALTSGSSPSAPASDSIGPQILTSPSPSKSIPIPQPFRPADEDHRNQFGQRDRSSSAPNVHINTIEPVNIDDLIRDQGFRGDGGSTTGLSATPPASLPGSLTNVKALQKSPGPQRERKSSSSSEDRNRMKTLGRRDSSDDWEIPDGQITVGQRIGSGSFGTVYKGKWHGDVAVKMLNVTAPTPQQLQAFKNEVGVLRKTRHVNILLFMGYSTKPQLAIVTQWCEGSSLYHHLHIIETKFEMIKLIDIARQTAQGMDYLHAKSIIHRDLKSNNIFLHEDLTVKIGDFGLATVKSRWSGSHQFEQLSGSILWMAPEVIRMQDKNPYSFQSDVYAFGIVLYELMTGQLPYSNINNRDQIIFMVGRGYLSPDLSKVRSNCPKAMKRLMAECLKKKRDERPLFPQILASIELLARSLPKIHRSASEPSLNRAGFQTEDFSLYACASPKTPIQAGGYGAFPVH
Chain of RAF proto-oncogene serine/threonine-protein kinase (P04049 whole entry): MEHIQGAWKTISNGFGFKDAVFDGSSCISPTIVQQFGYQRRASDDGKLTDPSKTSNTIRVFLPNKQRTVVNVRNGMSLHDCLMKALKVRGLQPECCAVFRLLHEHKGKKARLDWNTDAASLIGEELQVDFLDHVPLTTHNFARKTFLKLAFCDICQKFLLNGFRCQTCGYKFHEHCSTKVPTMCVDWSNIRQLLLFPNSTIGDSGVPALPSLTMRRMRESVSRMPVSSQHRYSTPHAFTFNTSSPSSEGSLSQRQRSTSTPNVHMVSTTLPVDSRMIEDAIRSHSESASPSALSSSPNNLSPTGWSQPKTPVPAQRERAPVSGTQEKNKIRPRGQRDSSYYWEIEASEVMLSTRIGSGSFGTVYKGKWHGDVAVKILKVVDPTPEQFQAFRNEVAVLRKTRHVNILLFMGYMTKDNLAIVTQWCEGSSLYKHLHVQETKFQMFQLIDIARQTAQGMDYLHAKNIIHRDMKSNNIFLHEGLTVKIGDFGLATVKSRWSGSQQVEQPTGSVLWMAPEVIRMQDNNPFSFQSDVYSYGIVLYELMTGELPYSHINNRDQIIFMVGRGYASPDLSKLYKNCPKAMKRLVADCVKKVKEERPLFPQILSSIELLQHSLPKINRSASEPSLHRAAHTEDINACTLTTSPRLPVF
Chain of Mitogen-activated protein kinase 11 (Q15759 whole entry): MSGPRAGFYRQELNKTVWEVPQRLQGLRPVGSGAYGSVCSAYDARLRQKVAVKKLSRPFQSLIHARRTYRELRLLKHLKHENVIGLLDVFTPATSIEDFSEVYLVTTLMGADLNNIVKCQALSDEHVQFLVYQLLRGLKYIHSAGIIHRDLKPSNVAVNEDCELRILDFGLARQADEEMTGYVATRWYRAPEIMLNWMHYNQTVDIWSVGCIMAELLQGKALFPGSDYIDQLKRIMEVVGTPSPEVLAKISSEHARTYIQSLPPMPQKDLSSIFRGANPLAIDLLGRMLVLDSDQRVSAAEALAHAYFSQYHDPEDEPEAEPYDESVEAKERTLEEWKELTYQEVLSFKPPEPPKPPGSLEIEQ
Chain of Mitogen-activated protein kinase kinase kinase 20 (Q9NYL2 whole entry): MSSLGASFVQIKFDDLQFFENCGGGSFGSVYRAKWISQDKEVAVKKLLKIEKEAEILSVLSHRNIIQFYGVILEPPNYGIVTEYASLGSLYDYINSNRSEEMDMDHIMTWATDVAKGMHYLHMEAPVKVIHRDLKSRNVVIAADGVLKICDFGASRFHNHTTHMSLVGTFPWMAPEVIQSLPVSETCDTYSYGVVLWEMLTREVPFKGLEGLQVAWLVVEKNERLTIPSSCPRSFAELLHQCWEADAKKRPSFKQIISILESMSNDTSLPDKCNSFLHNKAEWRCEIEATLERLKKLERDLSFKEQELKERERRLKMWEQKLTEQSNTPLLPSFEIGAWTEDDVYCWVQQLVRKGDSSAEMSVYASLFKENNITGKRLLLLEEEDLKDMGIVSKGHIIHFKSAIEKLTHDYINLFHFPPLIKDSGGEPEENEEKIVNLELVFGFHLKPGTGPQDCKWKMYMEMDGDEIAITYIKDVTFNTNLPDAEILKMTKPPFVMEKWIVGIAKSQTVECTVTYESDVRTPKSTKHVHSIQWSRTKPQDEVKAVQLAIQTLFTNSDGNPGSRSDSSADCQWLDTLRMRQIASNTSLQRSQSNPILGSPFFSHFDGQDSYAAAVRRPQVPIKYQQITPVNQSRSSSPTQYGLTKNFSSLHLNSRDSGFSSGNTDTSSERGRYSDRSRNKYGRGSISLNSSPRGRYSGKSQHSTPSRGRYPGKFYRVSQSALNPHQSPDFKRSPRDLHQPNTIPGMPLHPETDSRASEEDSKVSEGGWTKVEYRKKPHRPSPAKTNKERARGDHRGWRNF

Consider `O=S(=O)(NCCCNc1nccc(-c2c(-c3cccc(O)c3)nc3sccn23)n1)c1cccc(F)c1`, for which the IC50 in the series with NSCLC [1] was 2550 nM; in [2], 10300 nM; in series [4], 2030 nM; in the series with UACC-62, 750 nM; in [5] it was 2040 nM; in [6] it was 2970 nM. In addition, the IC50 in the series with SK-MEL-28 [7] is 2290 nM; in series [9] it was 5 nM; in series [10], 4.2 nM; with UACC-257, 2850 nM; in series [12] it was 2930 nM; in the series on M14 [14] it was 2540 nM. The molecule further gave a half-maximal inhibitory concentration (IC50) in series [15] of 980 nM. In addition, the TGI amounted to 5820 nM with LOX IMVI; 6860 nM with SK-MEL-28 [3]; 6510 nM in the series with MDA-MB-435; 10200 nM in the series on M14 [13]; 2280 nM in the series with SK-MEL-5. Further, the values for the inhibition at 10 µM (in series [8]; with NSCLC [11]) were 75% and 83.1%, respectively. In addition, in the series “in vitro”, the selectivity ratio was determined as 17.4. Besides, in series [16], the half-maximal inhibitory concentration (IC50) at 48 h was determined as 45200 nM.
